pIC50: −log10 of the molar value. Calls of active or inactive are those of the source. No cut-off for these calls is given here.
Test system: not listed separately
Test: (§1) Inhibition of HIV1 envelope glycoprotein gp160-mediated cell fusion by cell-cell fusion assay
Parameters: species or system Human immunodeficiency virus 1
Procedure, shortened: (§2)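 Cell-cell fusion driven by HIV-1 Env from LAV (X4) and SF162 (R5) strains. Inhibitor added to wells at increasing concentrations; run in duplicate on at least two separate days. Percent fusion fitted by nonlinear least squares to % fusion = 100/(1 + KA[I]), where KA is the equilibrium association constant for inhibitor binding to gp120.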

Q: With `CCCCCCCCC[C@@H]1C[C@@H]2CCC3=C(C(=O)O[C@H](C)CCCCC[C@@H]4C[C@@H]5CC[C@@H]6C[C@H](C)NC(=[N+]65)N4)[C@@H](C)NC(=[N+]32)N1` as the molecule, how does the pIC50 read?
A: 6.10

Q: With `CCCCCCCCC[C@H](O)C[C@@H]1CC[C@H]2C(C(=O)O[C@@H](C)CCCCC[C@@H]3C[C@@H]4CC[C@@H]5C[C@H](C)NC(=[N+]54)N3)=C(C)NC(N)=[N+]12` as the molecule, how does the pIC50 read?
A: 5.11

Q: With `CCCCCCCCC[C@@H]1C[C@@H]2CC[C@H]3C(C(=O)OC(C)(C)C)=C(C)NC(=[N+]23)N1` as the molecule, how does the pIC50 read?
A: 5.46

Q: With `CCCCCCCCC[C@@H]1C[C@@H]2CC[C@H]3[C@H](C(=O)O[C@H](C)CCCCC[C@@H]4C[C@@H]5CC[C@@H]6C[C@H](C)NC(=[N+]65)N4)[C@@H](C)NC(=[N+]23)N1` as the molecule, how does the pIC50 read?
A: 5.52

Q: With `CCCCCCCCC[C@@H]1C[C@@H]2CC[C@H]3C(C(=O)O[C@@H](C)CCCCC[C@@H]4C[C@@H]5CC[C@@H]6C[C@H](C)NC(=[N+]65)N4)=C(C)NC(=[N+]23)N1` as the molecule, how does the pIC50 read?
A: 5.74

Q: With `C=CCOC(=O)C1=C(CCCCC[C@@H](C)O[Si](C)(C)C(C)(C)C)NC2=[N+]3[C@H](CC[C@@H]13)C[C@H](C)N2` as the molecule, how does the pIC50 read?
A: 5.35

Q: With `CCCCCCCCC[C@@H]1C[C@@H]2CC[C@H]3[C@H](C(=O)O[C@H](C)CCCCC[C@@H]4C[C@@H]5CC[C@@H]6C[C@H](C)NC(=[N+]65)N4)[C@H](C)NC(=[N+]23)N1` as the molecule, how does the pIC50 read?
A: 5.60

Q: With `CC(=O)CC(=O)O[C@@H](C)CCCCC[C@@H]1C[C@@H]2CC[C@@H]3C[C@H](C)NC(=[N+]32)N1` as the molecule, how does the pIC50 read?
A: 4.77

Q: With `CC(=O)CC(=O)O[C@@H](C)CCCCC[C@H]1C[C@H]2CC[C@H]3C[C@@H](C)NC(=[N+]23)N1` as the molecule, how does the pIC50 read?
A: 5.28

Q: With `CCCCCCCCC[C@H](O)C[C@@H]1CC[C@H]2C(C(=O)O[C@H](C)CCCCC[C@H]3C[C@H]4CC[C@H]5C[C@@H](C)NC(=[N+]45)N3)=C(C)NC(N)=[N+]12` as the molecule, how does the pIC50 read?
A: 5.21

Test system: Human immunodeficiency virus 1
Test: as §1
Procedure, shortened: as §2

Q: With `CCCCCCCCC[C@H]1C[C@H]2CC[C@H]3C(C(=O)OCc4ccc(COC(=O)C5=C(C)NC6=[N+]7[C@H](CC[C@@H]57)C[C@H](CCCCCCCCC)N6)cc4)=C(C)NC(=[N+]23)N1` as the molecule, how does the Activity read?
A: inactive

Q: With `CCCCCCCCC[C@H]1C[C@H]2CC[C@H]3C(C(=O)OCCCCCCCCOC(=O)C4=C(C)NC5=[N+]6[C@H](CC[C@@H]46)C[C@H](CCCCCCCCC)N5)=C(C)NC(=[N+]23)N1` as the molecule, how does the Activity read?
A: inactive

Test system: Human immunodeficiency virus 1
Test: Inhibition of HIV1 envelope glycoprotein gp160-mediated cell fusion at 100 µM by cell-cell fusion assay

Q: With `CCCCCCCCC[C@H]1C[C@H]2CC[C@H]3C(C(=O)OCc4ccc(COC(=O)C5=C(C)NC6=[N+]7[C@H](CC[C@@H]57)C[C@H](CCCCCCCCC)N6)cc4)=C(C)NC(=[N+]23)N1` as the molecule, how does the Activity read?
A: inactive

Q: For `CCCCCCCCCC1=C(C(=O)OCc2ccc(COC(=O)C3=C(CCCCCCCCC)NC4=[N+]5[C@H](CC[C@@H]35)C[C@H](CCCCCCC)N4)cc2)[C@@H]2CC[C@@H]3C[C@H](CCCCCCC)NC(=[N+]32)N1`, which Activity is on record?
A: inactive

— ChEMBL document CHEMBL1148198, “Inhibition of HIV-1 envelope-mediated fusion by synthetic batzelladine analogues” (J Nat Prod, 2004)
